Test [1] has as its system Jurkat. Description: Anti-inflammatory activity in PMA/ionomycin stimulated human Jurkat T cells assessed as reduction in IL-2 secretion preincubated for 20 mins followed by PMA/ionomycin stimulation measured after 12 hrs by ELISA. Format: functional, cell-based. The gist of the method: (§1)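 Jurkat T cells seeded at 1 × 10^5 cells/well and pretreated with compound for 20 min, then stimulated with PMA (40 nM) plus ionomycin (1 μM) for 12 h at 37 °C. DMSO was the negative control and FK506 (100 nM) the positive control. IL-2 in 100 μL supernatant was measured by sandwich ELISA with streptavidin detector and TMB substrate, read at 450 nm.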

The subject of test [2] is Jurkat. Briefly: Anti-inflammatory activity in PMA/ionomycin stimulated human Jurkat T cells assessed as reduction in IL-2 secretion at 20 uM preincubated for 20 mins followed by PMA/ionomycin stimulation measured after 12 hrs by ELISA. Format: functional, cell-based. The gist of the method:
as §1
(An ELISA detects its analyte on a solid surface through an enzyme-linked reagent.)

The subject of the next test is K562. Briefly: Cytotoxicity against human K562 cells assessed as reduction in cell viability after 72 hrs by alamar blue assay. Format: cell-based. To be noted: K562, 72 h. The gist of the method: (§2)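 Cells seeded at 2 × 10^4 cells/well and exposed to compound for 72 h. DMSO was the negative control and doxorubicin the positive control. AlamarBlue (1:10 dilution) was then added for 4 h at 37 °C, and absorbance was read at 590 nm.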
(Alamar Blue is a resazurin reagent that responds to reducing activity.)

Test [3] concerns Jurkat. Description: Cytotoxicity against human Jurkat T cells assessed as reduction in cell viability after 72 hrs by alamar blue assay. Format: cell-based. The procedure, abridged: as §2
The next test deals with HeLa. Description: Cytotoxicity against human HeLa cells assessed as reduction in cell viability after 72 hrs by alamar blue assay. In kind it is cell-based. The procedure, abridged: as §2

We go through eleven molecules from ChEMBL document CHEMBL4118058, “Amino Acid Conjugated Anthraquinones from the Marine-Derived Fungus Penicillium sp. SCSIO sof101” (J Nat Prod, 2017).

In general, IC50 refers to the concentration that inhibits the measured activity by half.

Active and inactive are the calls of the source. The calls are words filed in the database; no cut-off is given here.

With `C=CC[C@@H]1/C=C(\C)C[C@H](C)C[C@H](OC)[C@H]2O[C@@](O)(C(=O)C(=O)N3CCCC[C@H]3C(=O)O[C@H](/C(C)=C/[C@@H]3CC[C@@H](O)[C@H](OC)C3)[C@H](C)[C@@H](O)CC1=O)[C@H](C)C[C@@H]2OC` [TACROLIMUS ANHYDROUS], the IC50 with Jurkat [1] stood at 5.8 µM.
On to `CC(C)C[C@H](NC(=O)c1cc(O)c2c(c1)C(=O)c1cc(O)c(Cl)c(O)c1C2=O)C(=O)O`, for which the outcome in the test on Jurkat [2] was Active. The IC50 in the test on K562, with Jurkat [3] and with HeLa was above 10 µM throughout.
Consider `CC(C)[C@H](NC(=O)c1cc(O)c2c(c1)C(=O)c1cc(O)cc(O)c1C2=O)C(=O)O`, for which the outcome in the test with Jurkat [2] was Active. Further, the IC50 in the test with K562, in the test on Jurkat [3] and in the test with HeLa was above 10 µM throughout.
On to `COC(=O)[C@@H](NC(=O)c1cc(O)c2c(c1)C(=O)c1cc(O)cc(O)c1C2=O)C(C)C`, for which the outcome in the test with Jurkat [2] was Active. Besides, the IC50 in the test on K562 was above 10 µM; with Jurkat [3], above 10 µM; in the test on Jurkat [1], 4.1 µM; with HeLa it was above 10 µM.
For the molecule `CC(C)[C@H](NC(=O)c1cc(O)c2c(c1)C(=O)c1cc(O)c(Cl)c(O)c1C2=O)C(=O)O`, the outcome in the test with Jurkat [2] was Active. The half-inhibitory concentration (IC50) is above 10 µM in the test on K562, above 10 µM with Jurkat [3], 5.1 µM with Jurkat [1] and above 10 µM with HeLa.
As for `O=C1c2cc(CO)cc(O)c2C(=O)c2c1cc(O)c(Cl)c2O`, the IC50 in the test with K562, in the test with Jurkat [3] and in the test with HeLa was above 10 µM in each case.
For `CCC(C)[C@H](NC(=O)c1cc(O)c2c(c1)C(=O)c1cc(O)cc(O)c1C2=O)C(=O)OC` (some centres undefined), the result with Jurkat [2] was Active. In addition, the concentration for half-maximal inhibition (IC50) was above 10 µM in the test with K562, above 10 µM in the test with Jurkat [3], 12 µM with Jurkat [1] and above 10 µM in the test with HeLa.
Regarding `CCC(C)[C@H](NC(=O)c1cc(O)c2c(c1)C(=O)c1cc(O)cc(O)c1C2=O)C(=O)O` (some centres undefined), the outcome in the test on Jurkat [2] was Active. The IC50 with K562 is above 10 µM; in the test with Jurkat [3] it was above 10 µM; in the test with Jurkat [1], 5.4 µM; in the test on HeLa, above 10 µM.
With `CCC(C)[C@H](NC(=O)c1cc(O)c2c(c1)C(=O)c1cc(O)c(Cl)c(O)c1C2=O)C(=O)O` (some centres undefined), in the test on Jurkat [2], the result was Active. Also, the IC50 in the test on K562, in the test with Jurkat [3] and in the test on HeLa was above 10 µM each time.
Consider `O=C(O)c1cc(O)c2c(c1)C(=O)c1cc(O)cc(O)c1C2=O` [EMODIC ACID], for which the outcome in the test with Jurkat [2] was Active. The IC50 in the test on K562, in the test on Jurkat [3] and in the test with HeLa was above 10 µM each time.
For `C[C@H](NC(=O)c1cc(O)c2c(c1)C(=O)c1cc(O)cc(O)c1C2=O)C(=O)O`, in the test with Jurkat [2], the result was Active. Besides, the IC50 with K562, in the test on Jurkat [3] and with HeLa was above 10 µM in each case.
